Assay results taken from article PMC4678411 (Journal of Medicinal Chemistry, 2015).
Converted amounts (≈) assume the structure as drawn.

Columns and labels:
[1] = tested on: HT-29 human colon adenocarcinoma cell line; experiment: Efficacy study in a mouse model of human colon adenocarcinoma; type: in vivo, female athymic nude mice; settings: for test-article related deaths: 0.9 mg/kg IP, ten mice
Procedure, shortened: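 Female athymic nude mice aged 7–9 weeks, acclimated ≥7 days. Implanted s.c. in the right flank with 1.74 × 10^6 mycoplasma-negative HT-29 cells in 50% Matrigel/medium. Randomized at mean 110 mm3, 10 per group. Dosed IP in USP saline (0.2 mL) by group-mean body weight, daily or intermittently, for 28 days. Caliper volume (L × W²/2) measured ≥twice weekly, plus necropsy tumor weight, survival, body weight and clinical signs.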

[2] = Chemical hydrolysis stability study at 40-70 °C with Arrhenius extrapolation; type: physicochemical; settings: for extrapolated pseudo-first-order rate constant (kobsd) for hydrolysis: extrapolated from Arrhenius plot; for pseudo-first-order rate constant (kobsd) of hydrolysis: pH 7.4; for half-life: pH 7.4, calculated half-life (t1/2) of hydrolysis
Procedure, shortened: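 Test compound dissolved in Sodium Chloride Injection USP at 20.0 mg/100 mL ("high") or 3.00 mg/100 mL ("low"). Flame-sealed in sterilized ampules and held at 70, 60, 50 or 40 °C, sampled at intervals over hours (70, 60 °C) or days (50, 40 °C). Analysed by HPLC. Ea came from an Arrhenius plot, which was extrapolated to give kobsd, t1/2 and t90 at 25 and 4 °C.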

[3] = Aqueous solubility determination; type: physicochemical; settings: pH 7.4
Procedure, shortened: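 About 5 mg excess solid in Tris buffer pH 7.4, in triplicate. Sonicated, vortexed, then shaken at 100 shakes/min at 25 °C for 24 h. Solid removed by centrifugation and filtration; filtrate diluted. Quantified by HPLC on a C18 column with photodiode-array detection, using an acetonitrile (10–70%)/10 mM sodium phosphate pH 7 gradient over 20 min.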

[4] = tested on: alkaline phosphatase from bovine intestinal mucosa; settings: no enzyme; cited from earlier work
[5] = tested on: A2780 human ovarian cancer cell line; experiment: Efficacy study in a mouse model of human ovarian cancer; type: in vivo, female athymic nude mice
Procedure, shortened: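 A2780 cells (RPMI 1640/10% FBS, mycoplasma-negative) implanted s.c. at 2.5 × 10^6 in 50% Matrigel into female athymic nude mice aged 7–9 weeks. Randomized at mean 188 mm3, 10 per group. Daily IP or oral-gavage doses of 0.1–1.2 mg/kg in USP saline for 30 days. Controls were vehicle and carboplatin 60 mg/kg twice weekly. Tumor volume (L × W²/2), survival and clinical signs tracked.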

[6] = clinical trials, patients; cited from earlier work

CC(C)[C@]12O[C@H]1[C@@H]1O[C@]13[C@]1(O[C@H]1C[C@H]1C4=C(CC[C@@]13C)C(=O)OC4)[C@@H]2OCOP(=O)([O-])[O-].[Na+].[Na+] [Compound 4, Sodium (((5bS,6aS,7aR,8R,8aS,9aS,9bS,10aS,10bS)-8a-Isopropyl-10b-methyl-3-oxo-1,2,3,5,5b,6,6a,8,8a,9a,9b,10b-dodecahydrotris(oxireno)[2′,3′:4b,5;2″,3″:6,7;2‴,3‴:8a,9]phenanthro[1,2-c]furan-8-yl)oxy)methyl Phosphate]
mice that survived until the end of the study ([1]; 0.9 mg/kg IP daily for 2 weeks followed by 3×/week): 9/10 | mice that survived until the end of the study ([1]; 0.9 mg/kg IP daily for 4 weeks): 7/10 | tumor status of all mice surviving until the end of the study ([1]; 0.9 mg/kg IP daily for 4 weeks or daily for 2 weeks followed by 3×/week): tumor free | effect on xenograft tumors, intermittent regimens ([1]; 0.9 mg/kg IP less frequently than daily or with a break from daily dosing): effective | test-article related deaths ([1]; QD for 2 weeks group): 1 | test-article related deaths ([1]; QD for 2 weeks then 3×/week group): 1 | test-article related deaths ([1]; QD for 4 weeks group): 3 | tolerability ([1]; IP, 0.1-0.9 mg/kg, all regimens): generally well tolerated | effect on xenograft tumors ([1]; administered daily IP, dose levels from 0.3 to 0.9 mg/kg, 28 days): effective in reducing or eliminating xenograft tumors | extrapolated pseudo-first-order rate constant (kobsd) for hydrolysis ([2]; 4 °C): 6.5 × 10^–6 h^–1 | extrapolated pseudo-first-order rate constant (kobsd) for hydrolysis ([2]; 25 °C): 8.6 × 10^–5 h^–1 | pseudo-first-order rate constant (kobsd) of hydrolysis ([2]; 40 °C): 0.000494 h^–1 | pseudo-first-order rate constant (kobsd) of hydrolysis ([2]; 50 °C): 0.001052 h^–1 | pseudo-first-order rate constant (kobsd) of hydrolysis ([2]; 60 °C): 0.002482 h^–1 | pseudo-first-order rate constant (kobsd) of hydrolysis ([2]; 70 °C): 0.008659 h^–1 | activation energy (Ea) of hydrolysis ([2]; from Arrhenius plot, pH 7.4, 40-70 °C): 15.2 kcal/mol | half-life ([2]; 4 °C): 4460 days | half-life ([2]; 25 °C): 336 days | solubility enhancement by prodrug formation versus triptolide [3]: 3600 times | stability in a similar assay in the absence of alkaline phosphatase [4]: stable for 1 h | efficacy and tolerability ([5]; intraperitoneal injection, daily doses of 0.6 or 0.9 mg/kg (data not shown)): effective and well tolerated | efficacy ([5]; oral gavage, daily doses of 0.6 or 0.9 mg/kg, slightly higher rates of morbidity and mortality): effective

CC(C)[C@]12O[C@H]1[C@@H]1O[C@]13[C@]1(O[C@H]1C[C@H]1C4=C(CC[C@@]13C)C(=O)OC4)[C@@H]2OC(=O)CCC(=O)O [omtriptolide, triptolide succinate]
cleavage of the prodrug moiety [6]: slow and incomplete

CC(C)[C@]12O[C@H]1[C@@H]1O[C@]13[C@]1(O[C@H]1C[C@H]1C4=C(CC[C@@]13C)C(=O)OC4)[C@@H]2O [triptolide, Triptolide, reference compound]
solubility at 24 h ([3]; Tris buffer): 17 µg/mL (≈ 47.2 µM)
